A word on the inhibition: it is how much of the control response was suppressed. Low values mean a response near the control, high ones a response far below the control. As a reminder, the Ki is the equilibrium dissociation constant of an inhibitor or competing ligand from its target. A high value points to weaker binding. As a reminder, the Emax is the greatest response seen or fitted, relative to the assay's reference. The term EC50 denotes the midpoint of the concentration-response curve. The ED50 is the midpoint of the dose-response relation. Lower therefore signals greater potency.

The values below come from ChEMBL document CHEMBL1133296, “Synthesis and 5-hydroxytryptamine (5-HT) activity of 2,3,4,4a-tetrahydro-1H-pyrazino[1,2-a]quinoxalin-5-(6H)ones and 2,3,4,4a,5,6-hexahydro-1H-pyrazino[1,2-a]quinoxalines” (Bioorg Med Chem Lett, 2000).

The target in test [1] is T1, 5-hydroxytryptamine receptor 2C (Homo sapiens) (UniProt P28335).
T1 sequence (whole entry): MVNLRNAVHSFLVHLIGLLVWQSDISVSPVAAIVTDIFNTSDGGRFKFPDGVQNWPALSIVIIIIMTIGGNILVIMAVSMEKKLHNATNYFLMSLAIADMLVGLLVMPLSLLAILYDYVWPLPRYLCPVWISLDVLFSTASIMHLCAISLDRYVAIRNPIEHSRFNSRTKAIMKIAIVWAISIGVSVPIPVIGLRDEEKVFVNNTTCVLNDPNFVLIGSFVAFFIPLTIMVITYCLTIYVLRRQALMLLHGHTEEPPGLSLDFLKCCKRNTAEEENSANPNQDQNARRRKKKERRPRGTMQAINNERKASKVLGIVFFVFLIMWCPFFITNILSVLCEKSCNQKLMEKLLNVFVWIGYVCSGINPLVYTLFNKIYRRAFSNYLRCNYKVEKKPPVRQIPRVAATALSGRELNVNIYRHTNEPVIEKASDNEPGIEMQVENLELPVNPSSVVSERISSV
In words: Inhibitory activity using [3H]mesulergine as radioligand with receptor membranes isolated from a CHO-k cell line expressing the human 5-hydroxytryptamine 2C receptor at a concentration of 1 uM. Type of test: cell-free.

For test [2], the target named is T2, 5-hydroxytryptamine receptor 2C (Homo sapiens, UniProt P28335).
T2 sequence (P28335 whole entry): T1 sequence (whole entry)
Put plainly: Binding affinity using [3H]mesulergine as radioligand with receptor membranes isolated from a CHO-k cell line expressing the human 5-hydroxytryptamine 2C receptor. The method, boiled down:
(§1)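 Competition binding used human 5-HT2C CHO membranes. [125I]DOI labelled agonist sites and [3H]mesulergine labelled antagonist sites. IC50 came from nine-point concentration curves, each point in triplicate. Ki was calculated by Cheng-Prusoff: Ki = IC50/(1 + [radioligand]/Kd).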

Test [3] is described as follows: Emax values indicate relative efficacy compared to a maximally effective 5-HT2c (5-HT) concentration. Type of test: functional. An outline of the steps: (§2)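 CHO cells stably expressing human 5-HT2C were labelled overnight with myo-[3H]inositol, washed, and preincubated 30 min in medium containing LiCl. Agonist was then added at 10^-10 to 10^-5 M for 30 min. [3H]IP was counted by liquid scintillation and expressed as % of the maximal 5-HT response. EC50 came from six-point curves in duplicate, fitted by a three-parameter logistic; Emax is relative to maximal 5-HT.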

Test [4] addresses T2, 5-hydroxytryptamine receptor 2C. Put plainly: Binding affinity using [125I]DOI as radioligand with membranes isolated from a CHO-k cell line expressing the human 5-hydroxytryptamine 2C receptor. The method, boiled down: as §1
Test [5] shares this target. In words: Agonistic activity for 5-HT2c (5-HT2C) by measuring [3H]inositol monophosphate fromation in CHO cells in which the human 5-HT2C receptor subtype was stably expressed. Type of test: functional, cell-based. The method, boiled down:
as §2

For test [6], the system named is Rattus norvegicus. Put plainly: Concentration required to decrease food intake in Sprague-Dawley rats when compound administered orally. In kind it is functional. The note with it: po. The method, boiled down: (§3)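 Male Sprague-Dawley rats were fasted 24 h, then given vehicle or test dose, ip or po. Powdered chow was returned and 2 h food intake was recorded. Each animal was fasted twice weekly (Monday, Thursday) and tested the following day. Groups were compared by one-way ANOVA with post hoc t-tests, and ED50 was calculated.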

The test system of test [7] is Rattus norvegicus. Put plainly: Concentration required to decrease food intake in Sprague-Dawley rats when compound administered intraperitoneally. Type of test: functional. Particulars: ip. The method, boiled down:
as §3

The compound `O=C1Nc2c(F)cccc2N2CCNCC12` (centres undefined) yielded an inhibition in test [1] of 48%.

For the compound `O=C1Nc2cc(C(F)(F)F)c(Cl)cc2N2CCNC[C@@H]12`, the affinity in test [2], expressed as Ki, was 3600 nM. This compound gave an Emax in test [3] of 85%.

In the case of `COC(=O)c1ccc2c(c1)NC(=O)C1CNCCN21` (centres undefined), in test [1], the inhibition was found to be 1%.

In test [1], `CN1C(=O)C2CNCCN2c2ccccc21` (centres undefined) registered an inhibition of 9%.

`O=C1Nc2cc(Cl)c(Cl)cc2N2CCNCC12` (centres undefined): the values for the Ki in test [4] and in test [2] were 4 nM and 58 nM, respectively. For the same compound, in test [3], the Emax is 110%.

In the case of `Clc1cc2c(cc1Cl)N1CCNC[C@H]1CN2`, the Ki in test [4] is 8 nM; in test [2], 61 nM. This compound also gave an Emax in test [3] of 82%. In test [5], this compound returned an EC50 of 45 nM.

Consider `O=C1Nc2cc(C(F)(F)F)c(Cl)cc2N2CCNC[C@H]12`, for which affinity in test [2] was put at a Ki of 160 nM. For the same compound, the Emax in test [3] was 97%.

For the compound `NC(=O)c1ccc2c(c1)NC(=O)C1CNCCN21` (centres undefined), the inhibition in test [1] was determined as 5%.

In test [1], `c1ccc2c(c1)NCC1CNCCN21` (centres undefined) yielded an inhibition of 22%.

In the case of `O=C1Nc2cc(Cl)ccc2N2CCNCC12` (centres undefined), in test [1], the inhibition came to 33%.

As to `O=C1Nc2ccc(F)cc2N2CCNCC12` (centres undefined), the inhibition in test [1] came out at 26%.

In the case of `Clc1cc2c(cc1Cl)N1CCNCC1CN2` (centres undefined), in test [2], the affinity, expressed as Ki, was 18 nM. This compound came in with an Emax in test [3] of 96%. Also, the EC50 in test [5] amounted to 7.6 nM.

In test [2], `O=C1Nc2cc(Cl)c(Cl)cc2N2CCNC[C@@H]12` came in with a Ki of 285 nM. In test [3], the maximal effect (Emax) is 88%.

Turning to `O=C1Nc2cc(C(F)(F)F)c(Cl)cc2N2CCNCC12` (centres undefined), the inhibitory constant (Ki) in test [4] was found to be 9 nM; in test [2], 84 nM. In test [3], this compound displayed an Emax of 108%. For the same compound, in test [5], the half-maximal effective concentration (EC50) stood at 136 nM.

For the compound `O=C1Nc2cc(C(F)(F)F)ccc2N2CCNCC12` (centres undefined), the inhibition in test [1] stood at 46%.

In test [1], `O=C1Nc2ccccc2N2CCNC[C@@H]12` yielded an inhibition of 10%.

On to `O=C(c1ccccc1)c1ccc2c(c1)NC(=O)C1CNCCN21` (centres undefined), for which the figures for the Ki in test [4] and in test [2] were 2150 nM and 9200 nM, respectively.

`O=C1Nc2ccccc2N2CCNC[C@H]12` gave an inhibition in test [1] of 47%.

`Cc1ccc2c(c1)N1CCNCC1C(=O)N2` (centres undefined) yielded an inhibition in test [1] of 0%.

On to `O=C1Nc2c(Cl)cccc2N2CCNCC12` (centres undefined), for which, in test [1], the inhibition turned out to be 15%.

`O=C1Nc2cccc(Cl)c2N2CCNCC12` (centres undefined): the inhibition in test [1] came to 8%.

With `O=C1Nc2ccc(Cl)c(Cl)c2N2CCNCC12` (centres undefined), the Ki in test [4] worked out at 1000 nM; in test [2], 1700 nM.

`O=C1Nc2cc(F)ccc2N2CCNCC12` (centres undefined) had an inhibition in test [1] of 7%.

Take `COc1ccc2c(c1)N1CCNCC1C(=O)N2` (centres undefined): in test [1], the inhibition came to 36%.

For the compound `Nc1ccc2c(c1)NC(=O)C1CNCCN21` (centres undefined), the inhibition in test [1] is 0%.

In turn, `O=C1Nc2cc(F)c(F)cc2N2CCNCC12` (centres undefined) registered an inhibition constant (Ki) in test [2] of 1800 nM. This lies in the single-digit micromolar range.

Consider `CCCCN(CCCC)c1ccc2c(c1)NC(=O)C1CNCCN21` (centres undefined), for which, in test [1], the inhibition is 7%.

Take `O=C1Nc2ccc(Cl)cc2N2CCNCC12` (centres undefined): the inhibition in test [1] is 67%.

The compound `O=C1Nc2ccccc2N2CCNCC12` (centres undefined) returned an inhibition in test [1] of 25%.

Regarding `Clc1cc2c(cc1Cl)N1CCNC[C@@H]1CN2`, the inhibitory constant (Ki) is 7 nM in test [4] and 88 nM in test [2]. Also, in test [3], the maximum response (Emax) was 107%. Further, the midpoint of the response in test [5], the EC50, lay at 49 nM.

In the case of `O=C1Nc2ccc(O)cc2N2CCNCC12` (centres undefined), in test [1], the inhibition stood at 24%.

`O=C1Nc2ccc(Cl)cc2N2CCNC[C@H]12`: the Ki in test [4] came out at 34 nM; in test [2], 238 nM. The compound also returned an Emax in test [3] of 95%. This compound also registered a half-maximal effective concentration (EC50) in test [5] of 86 nM.

The compound `O=C1Nc2cc(NC(=O)C(F)(F)F)ccc2N2CCNCC12` (centres undefined) returned an inhibition in test [1] of 21%.

Consider `FC(F)(F)c1cc2c(cc1Cl)N1CCNC[C@@H]1CN2`, for which the Ki in test [4] is 17 nM; in test [2], 92 nM. The compound also registered an Emax in test [3] of 76%. The compound also had an EC50 in test [5] of 19 nM.

With `O=C1Nc2cc(Cl)c(Cl)cc2N2CCNC[C@H]12`, the Ki in test [4] was 3 nM; in test [2], 32 nM. In addition, the maximum response (Emax) in test [3] was found to be 112%. The ED50 came to 10 mg/kg with Rattus norvegicus [6] and 2 mg/kg in the test on Rattus norvegicus [7].

`O=C1Nc2c(Cl)cc(Cl)cc2N2CCNCC12` (centres undefined) returned an inhibitory constant (Ki) in test [2] of 368 nM.
